Measurements as given in the M2OR odorant receptor database.

Key:
Conditions in all cases: stereoisomer not certain
[1] = target: T1, UniProt A2AVB5
T1 sequence (whole entry): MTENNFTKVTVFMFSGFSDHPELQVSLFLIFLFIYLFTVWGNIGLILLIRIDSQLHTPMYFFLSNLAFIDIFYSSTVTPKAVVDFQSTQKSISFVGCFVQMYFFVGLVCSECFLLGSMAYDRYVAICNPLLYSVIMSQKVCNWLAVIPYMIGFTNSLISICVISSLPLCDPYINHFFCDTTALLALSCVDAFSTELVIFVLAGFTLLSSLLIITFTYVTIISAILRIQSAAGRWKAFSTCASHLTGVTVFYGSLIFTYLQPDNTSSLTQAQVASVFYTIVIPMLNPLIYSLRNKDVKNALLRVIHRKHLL
How it was run: (§1)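 Values were gathered from published papers (main text and supplementary material), with extra details requested from the original authors when needed, and checked for typos and inconsistencies. Each receptor–molecule pair is called responsive (active) if the original authors judged the measured signal statistically different from baseline, and non-responsive (inactive) otherwise. Assay methods varied by source, often transient mammalian cell-line luciferase assays. Recorded details include cell line, G-protein, co-transfected protein and tags.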

[2] = target: T2, UniProt B2RVX8
T2 sequence (whole entry): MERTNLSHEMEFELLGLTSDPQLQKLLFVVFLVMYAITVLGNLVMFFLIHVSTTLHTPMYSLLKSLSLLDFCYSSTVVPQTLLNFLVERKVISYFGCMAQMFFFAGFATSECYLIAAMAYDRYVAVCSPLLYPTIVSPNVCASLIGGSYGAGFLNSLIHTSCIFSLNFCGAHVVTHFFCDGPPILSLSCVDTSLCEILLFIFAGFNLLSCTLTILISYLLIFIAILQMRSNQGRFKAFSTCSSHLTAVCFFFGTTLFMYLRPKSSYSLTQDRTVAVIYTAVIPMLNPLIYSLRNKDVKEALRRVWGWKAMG
How it was run: as §1

[3] = target: T3, UniProt E9PX47
T3 sequence (whole entry): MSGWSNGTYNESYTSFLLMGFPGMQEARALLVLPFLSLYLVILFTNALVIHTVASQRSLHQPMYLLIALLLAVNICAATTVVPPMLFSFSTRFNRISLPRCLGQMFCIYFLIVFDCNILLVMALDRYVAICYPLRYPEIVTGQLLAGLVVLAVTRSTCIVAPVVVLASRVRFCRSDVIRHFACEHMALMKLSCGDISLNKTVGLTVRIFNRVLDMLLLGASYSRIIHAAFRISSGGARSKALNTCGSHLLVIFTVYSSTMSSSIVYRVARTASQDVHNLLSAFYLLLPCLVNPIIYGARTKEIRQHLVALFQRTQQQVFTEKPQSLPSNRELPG
How it was run: as §1

[4] = target: T4, UniProt E9Q546
T4 sequence (whole entry): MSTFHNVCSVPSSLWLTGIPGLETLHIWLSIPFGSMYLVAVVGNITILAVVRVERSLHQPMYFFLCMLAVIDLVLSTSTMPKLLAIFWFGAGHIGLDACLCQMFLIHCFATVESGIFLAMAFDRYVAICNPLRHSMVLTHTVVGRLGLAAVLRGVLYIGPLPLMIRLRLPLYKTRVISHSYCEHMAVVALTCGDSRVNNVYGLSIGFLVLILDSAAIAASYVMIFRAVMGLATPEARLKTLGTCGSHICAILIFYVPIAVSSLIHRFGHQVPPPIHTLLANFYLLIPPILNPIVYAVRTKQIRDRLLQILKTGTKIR
How it was run: as §1

[5] = target: T5, UniProt K7N609
T5 sequence (whole entry): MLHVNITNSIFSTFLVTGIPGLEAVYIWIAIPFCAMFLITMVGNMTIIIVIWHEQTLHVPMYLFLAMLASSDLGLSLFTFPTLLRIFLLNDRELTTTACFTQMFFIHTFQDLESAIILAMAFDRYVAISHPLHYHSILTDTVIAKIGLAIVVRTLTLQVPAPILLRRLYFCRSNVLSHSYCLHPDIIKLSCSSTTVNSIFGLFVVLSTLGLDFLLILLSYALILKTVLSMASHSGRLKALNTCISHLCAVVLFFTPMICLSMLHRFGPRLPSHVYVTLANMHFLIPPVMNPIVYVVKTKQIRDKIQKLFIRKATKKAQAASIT
How it was run: as §1

[6] = target: T6, UniProt A2ATE5
T6 sequence (whole entry): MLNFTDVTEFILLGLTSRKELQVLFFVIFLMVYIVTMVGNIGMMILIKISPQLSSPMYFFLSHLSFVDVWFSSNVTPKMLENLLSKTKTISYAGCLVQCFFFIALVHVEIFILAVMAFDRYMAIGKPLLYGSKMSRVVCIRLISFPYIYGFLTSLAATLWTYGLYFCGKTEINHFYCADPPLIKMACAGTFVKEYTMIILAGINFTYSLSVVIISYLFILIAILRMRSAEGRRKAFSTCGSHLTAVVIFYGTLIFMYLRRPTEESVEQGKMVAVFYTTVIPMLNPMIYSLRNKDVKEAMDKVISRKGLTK
How it was run: as §1

[7] = target: T7, UniProt A2AVB0
T7 sequence (whole entry): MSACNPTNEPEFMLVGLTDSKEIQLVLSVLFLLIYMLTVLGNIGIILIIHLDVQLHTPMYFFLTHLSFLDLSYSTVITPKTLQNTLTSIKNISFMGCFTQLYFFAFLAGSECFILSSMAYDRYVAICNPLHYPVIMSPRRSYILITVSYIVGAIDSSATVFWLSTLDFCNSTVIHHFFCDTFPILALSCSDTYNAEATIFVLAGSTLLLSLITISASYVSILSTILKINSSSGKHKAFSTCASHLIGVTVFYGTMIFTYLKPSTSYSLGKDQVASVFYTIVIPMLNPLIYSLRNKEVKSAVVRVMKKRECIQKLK
How it was run: as §1

[8] = target: T8, UniProt E9PVX1
T8 sequence (whole entry): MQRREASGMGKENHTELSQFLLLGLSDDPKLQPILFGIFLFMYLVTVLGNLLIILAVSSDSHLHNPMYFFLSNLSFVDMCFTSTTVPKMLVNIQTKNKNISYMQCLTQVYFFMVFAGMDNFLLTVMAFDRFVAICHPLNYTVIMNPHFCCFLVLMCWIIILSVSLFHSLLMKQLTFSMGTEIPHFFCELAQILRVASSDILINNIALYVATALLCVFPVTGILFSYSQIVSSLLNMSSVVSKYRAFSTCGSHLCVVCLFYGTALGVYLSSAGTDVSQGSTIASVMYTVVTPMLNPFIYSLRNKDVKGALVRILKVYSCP
How it was run: as §1

[9] = target: T9, UniProt E9PZ66
T9 sequence (whole entry): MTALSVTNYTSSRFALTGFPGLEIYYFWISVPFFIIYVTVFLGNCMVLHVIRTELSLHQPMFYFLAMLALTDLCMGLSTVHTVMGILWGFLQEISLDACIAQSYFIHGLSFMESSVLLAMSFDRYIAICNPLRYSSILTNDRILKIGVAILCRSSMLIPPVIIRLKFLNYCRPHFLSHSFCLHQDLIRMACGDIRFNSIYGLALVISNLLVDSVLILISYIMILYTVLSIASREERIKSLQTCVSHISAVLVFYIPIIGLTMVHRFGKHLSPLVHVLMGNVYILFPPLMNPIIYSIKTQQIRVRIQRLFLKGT
How it was run: as §1

[10] = target: T10, UniProt E9Q4X7
T10 sequence (whole entry): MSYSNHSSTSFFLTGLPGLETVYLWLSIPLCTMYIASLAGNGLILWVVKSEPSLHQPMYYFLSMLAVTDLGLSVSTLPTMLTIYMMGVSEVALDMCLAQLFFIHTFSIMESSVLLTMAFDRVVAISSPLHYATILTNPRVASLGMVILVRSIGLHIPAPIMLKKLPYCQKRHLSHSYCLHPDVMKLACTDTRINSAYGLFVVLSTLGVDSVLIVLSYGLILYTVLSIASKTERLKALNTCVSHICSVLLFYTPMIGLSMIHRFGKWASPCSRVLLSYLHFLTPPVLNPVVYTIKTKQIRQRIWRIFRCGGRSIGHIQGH
How it was run: as §1

[11] = target: T11, UniProt E9Q6Z7
T11 sequence (whole entry): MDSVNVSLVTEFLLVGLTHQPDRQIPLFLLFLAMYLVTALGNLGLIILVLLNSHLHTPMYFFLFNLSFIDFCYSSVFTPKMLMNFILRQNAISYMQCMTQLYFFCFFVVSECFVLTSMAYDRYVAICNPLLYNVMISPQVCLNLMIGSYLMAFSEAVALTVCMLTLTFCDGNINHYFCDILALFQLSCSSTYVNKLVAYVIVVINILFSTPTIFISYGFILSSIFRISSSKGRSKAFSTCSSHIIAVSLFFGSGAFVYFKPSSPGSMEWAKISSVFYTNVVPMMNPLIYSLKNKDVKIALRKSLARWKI
How it was run: as §1

[12] = target: T12, UniProt E1BM68
T12 sequence (whole entry): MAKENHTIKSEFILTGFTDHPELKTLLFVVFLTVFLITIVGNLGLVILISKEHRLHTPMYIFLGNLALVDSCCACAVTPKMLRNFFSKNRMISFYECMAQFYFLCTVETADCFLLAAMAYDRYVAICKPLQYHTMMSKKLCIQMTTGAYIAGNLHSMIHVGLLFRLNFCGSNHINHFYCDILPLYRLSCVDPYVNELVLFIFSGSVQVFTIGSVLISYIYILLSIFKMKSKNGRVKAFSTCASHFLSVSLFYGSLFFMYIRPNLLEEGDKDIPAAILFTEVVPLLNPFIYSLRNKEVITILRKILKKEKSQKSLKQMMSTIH
How it was run: as §1

[13] = target: T13, UniProt E9QAT7
T13 sequence (whole entry): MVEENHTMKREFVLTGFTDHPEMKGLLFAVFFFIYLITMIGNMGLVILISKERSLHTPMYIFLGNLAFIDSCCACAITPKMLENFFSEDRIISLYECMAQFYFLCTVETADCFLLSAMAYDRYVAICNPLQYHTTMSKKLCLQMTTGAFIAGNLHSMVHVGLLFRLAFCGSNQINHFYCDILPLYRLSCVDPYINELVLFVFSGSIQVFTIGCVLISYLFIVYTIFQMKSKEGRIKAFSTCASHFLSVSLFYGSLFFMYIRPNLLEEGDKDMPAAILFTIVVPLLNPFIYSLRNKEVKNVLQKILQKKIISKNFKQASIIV
How it was run: as §1

Measured: odorant receptor agonist call

CCCCCCCC(=O)[O-].[H+]
active: [4]
inactive: [1] | [2] | [3] | [5]

C=C(CC)CCCC(C)(C)O
inactive: [6] | [7] | [8] | [9] | [10] | [4] | [11]

CCCCCO
inactive: [1] | [2] | [4] | [5]

CCc1ccccc1O
inactive: [6] | [7] | [8] | [9] | [10] | [4] | [11]

Cc1c(C)c(C)c(C=O)c(C)c1C
inactive: [6] | [7] | [8] | [9] | [10] | [4] | [11]

CCCCOC(=O)C(C)OC(=O)CCC (stereo not given)
inactive: [1] | [2] | [4] | [5]

CCCCCC(C)O (stereo not given)
inactive: [6] | [7] | [8] | [9] | [10] | [4] | [11]

CCc1occc(=O)c1O
inactive: [7] | [8] | [9] | [10] | [4] | [11]
active: [6]

CCCCCCC(=O)[O-].[H+]
inactive: [1] | [2] | [3] | [4] | [5]

Cc1cnc(C)cn1
inactive: [13]
active: [12]
